Only some compounds are listed: those with a hit (about 2.5% of all), similar ones and a draw of the others.
NadD inh: inhibitors of Staphylococcus aureus NadD. inhibition, % at 20 µM. purified NadD enzyme, colorimetric absorbance read-out. 360,000 compounds, 0.78% hits. AID 602399; in the data active = inhibition above about 26%
ABHD5-PLIN5 inh: blocks binding of human ABHD5 to perilipin-5; Q00G26+Q8WTS1; Split G. princeps luciferase complementation, luminescence, 4 h; inhibition, % at 4 µM; 360,000 compounds, 0.78% hits; AID 602281;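 active = inhibition above the mean inhibition across every tested compound plus 3 SD, cut at about 22% in these data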;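 note: 0% = DMSO only wells and the 100% control is not disclosed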
Beta2AR agonist: human beta-2 adrenergic receptor agonism by FAP | AID 504454 | response, % (no concentration beside the values) | P07550 | 340,000 compounds, 0.43% hits | Am2.2-beta2AR cells, FAP receptor internalization, flow cytometry;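 active = response above a set limit, near 3 SD of response in nonfluorescent compounds, cut at about 42% in these data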
GRK2 aptamer HTS: inhibitors of human GRK2 displacing RNA aptamer. P25098. AID 488847. 330,000 compounds, 0.59% hits. inhibition of aptamer binding, % at 10 µM. bead flow cytometry, FAM-aptamer displacement from GRK2;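 active = inhibition of aptamer binding above 40%, roughly 3 SD of noise, on plates passing a quality check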;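 note: median bead fluorescence of bound FAM aptamer so fluorescent compounds give negative values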
SENP1 inh: inhibitors of human SENP1 SUMO protease catalytic domain; recombinant SENP1 catalytic domain, CyPet-SUMO1-YPet FRET cleavage; inhibition, % at 10 µM; 360,000 compounds, 0.21% hits;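 active = inhibition at least 30% at 10 µM, raw YFP signal under a set limit, fluorescence ratio 0.5 to 1.5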;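 note: 0% = enzyme with DMSO and 100% = no enzyme wells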
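Assay system: hSENP1 catalytic domain, recombinant. Amount: SENP1 enzyme, 20 pM final. Schedule: 50 min reaction, RT, dark. Technique: FRET, CFP and YFP emission. Control set: no-enzyme wells low, DMSO-plus-enzyme wells high control.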
SENP1 conf: confirmation of human SENP1 SUMO protease inhibitors; 520 compounds, 34% hits; shares compounds with SENP1 inh; recombinant SENP1, CyPet-SUMO1-YPet FRET cleavage; inhibition, % at 10 µM; in the data active = inhibition mostly above about 35%, no sharp cut-off; inactive = mostly below about 32%;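 note: 0% = enzyme with DMSO and 100% = no enzyme control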
SENP1 kin conf: SENP1 (human) inhibition, kinetic confirmation; recombinant SENP1, CyPet-SUMO1-YPet FRET kinetic cleavage; shares compounds with SENP1 inh; 520 compounds, 26% hits; AID 651690; inhibition, % at 10 µM; in the data active = inhibition mostly above about 32%, no sharp cut-off; inactive = mostly below about 29%;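 note: 0% = DMSO with enzyme and 100% = no enzyme substrate only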
Active calls of the source: *; . = not tested or not shown.

SMILES	NadD inh	ABHD5-PLIN5 inh	Beta2AR agonist	GRK2 aptamer HTS	SENP1 inh	SENP1 conf	SENP1 kin conf
O=C(O)CCCC(=O)Nc1cccc2cccnc12	-5.1	-7.1	8.9	3.0	34.2*	2.0	-4.3
Cc1cccc(C(=O)NN2C(=O)C3C(c4ccccc4)C=CC(c4ccccc4)C3C2=O)c1 (stereo not drawn)	9.1	-4.2	10.2	0.0	64.0*	13.0	7.0
CCN(CC)CCNc1cccc2sc3ccccc3c(=O)c12	-2.8	8.9	.	.	32.5*	38.5*	25.9
CCOc1cc(Br)cc(/C=C2\SC(=Nc3ccccc3)NC2=O)c1O	36.2*	5.2	6.3	0.0	35.3*	69.4*	45.3*
CCN(CC)CCNc1ccc(CO)c2oc3ccccc3c(=O)c12	-1.8	7.7	.	.	46.8*	48.0*	39.5*
COc1ccccc1NC(=O)c1cc2n(n1)C(C(F)(F)F)CC(c1ccc3c(c1)OCO3)N2 (stereo not drawn)	9.7	-9.0	6.3	2.0	38.3*	31.1	22.6
CCN1C(=O)c2cccc3c(NC(=O)C4CCCCC4)ccc1c23	3.7	-7.9	-1.4	1.0	40.5*	20.5	29.9*
COc1ccccc1C(=O)NNC(=O)c1cccc(C)c1	0.9	4.5	-9.9	2.0	-0.8	.	.
CCCN(CC(=O)Nc1ccccc1C)C(=O)CCN1C(=O)c2cccc([N+](=O)[O-])c2C1=O	-1.2	-7.2	6.0	0.0	38.0*	19.0	19.9
CC1CCN(CCCNC(=O)Cn2ncc3c([nH]c4ccccc43)c2=O)CC1	-1.7	7.2	0.7	0.0	-2.0	.	.
Cc1cc(C)n(-c2ccc(C(=O)OCC(=O)Nc3cc(S(C)(=O)=O)ccc3Cl)cc2)n1	-0.6	-2.4	-6.3	2.0	-3.5	.	.
CN(C)C(=O)CCc1ccc2c3c([nH]c2c1)[C@]1(CCc2ccccc2)[C@@H](C(=O)N2CCCCC2)C[C@H](CC(=O)NCc2ccco2)C(=O)N1CC3	4.2	0.2	3.5	0.0	2.3	.	.
N#CCSc1ccccc1NC(=O)COc1ccc(-c2nnco2)cc1	-4.6	-2.8	-80.4	0.0	34.3*	2.9	9.6
CCOC(=O)C1CCN(C(=O)COc2ccc(N(C)S(=O)(=O)c3ccc(C)cc3)cc2)CC1	-2.9	4.5	5.8	3.0	2.9	.	.
NC(=O)C1CCN(c2nc3c(S(=O)(=O)c4ccccc4)nnn3c3ccccc23)CC1	2.1	5.8	9.0	0.0	3.0	.	.
Cc1cc(=O)[nH]c(N2CCCCC2)n1	0.2	1.1	3.3	.	3.2	.	.
O=C1C(=Cc2ccncc2)CCCc2ccccc21	0.3	17.8	.	.	0.5	.	.
O=C(CCN1C(=O)/C(=C/c2ccccc2)SC1=S)NC1CCS(=O)(=O)C1 (stereo not drawn)	-8.6	-3.0	-11.5	4.0	2.5	.	.
COc1cc(/C=C/C(=O)O)ccc1O	-5.3	4.2	2.7	2.0	1.6	.	.
COc1ccc(C2/C=C\CN(S(=O)(=O)/C=C/c3ccccc3)[C@H](Cc3ccccc3)C(=O)N2Cc2ccc(F)cc2)cc1 (stereo partly drawn)	.	.	.	0.0	.	.	.
COc1ccc(-c2c(O)c(C#N)c(-c3ccccc3)n(-c3ccc(OC)cc3)c2=O)cc1	6.0	-8.0	3.4	97.0*	77.8*	2.1	5.4
C[C@@H]1O[C@@H](OC[C@H]2O[C@@H](Oc3cc(O)c4c(=O)cc(-c5ccc(O)c(O)c5)oc4c3)[C@H](O)[C@@H](O)[C@@H]2O)[C@H](O)[C@H](O)[C@H]1O	0.5	2.9	-0.1	0.0	42.6*	57.0*	41.9*
COc1ccc(N(C)C(=O)Nc2ccc3nsnc3c2)cc1	7.8	-49.5	-1.0	.	55.5*	7.9	9.0
CCOC(=O)c1ccc(NCn2c(=O)oc3ccccc32)cc1	-5.8	0.9	-208.6	2.0	53.9*	18.9	13.6
COc1ccc([C@H]2CC(=O)C=C(c3ccccc3-c3ccccc3)C2)cc1	-8.7	-10.0	6.3	0.0	3.5	.	.
SMILES	NadD inh	ABHD5-PLIN5 inh	Beta2AR agonist	GRK2 aptamer HTS	SENP1 inh	SENP1 conf	SENP1 kin conf
CN(C)CCNc1cccc2sc3ccc(O)cc3c(=O)c12	-2.4	-7.9	.	.	48.6*	57.3*	26.3
COc1ccc(S(=O)(=O)Nc2cccc3c2O[C@H](CN(C)Cc2ccccc2)[C@@H](C)CN([C@H](C)CO)C3=O)cc1	6.7	-4.4	-0.7	0.0	0.8	.	.
CCOC(=O)Oc1ccc2oc(=O)cc(C)c2c1	0.7	-2.2	-2.8	0.0	-1.0	.	.
OCC1CCCN(c2ncnc3scc(-c4ccccc4)c23)C1 (stereo not drawn)	2.1	-4.7	-2.1	0.0	-7.8	.	.
NS(=O)(=O)c1ccc(CNC(=S)NC2CCCCC2)cc1	-3.7	-5.3	-1.6	2.0	39.6*	-5.0	-4.7
CN1C[C@@H]2[C@@H]3C(=O)N(C)C(=O)[C@@H]3[C@](C)(C1=O)N2C(=O)c1ccc(Cl)c(Cl)c1	2.9	-8.9	7.4	.	3.7	.	.
COC(=O)C1CC(O)CN1C(=O)Nc1ccccc1 (stereo not drawn)	-1.3	-4.9	3.6	0.0	30.3*	10.6	4.8

Source: PubChem
